The entries come from a sample that favours hits as a whole.
MPTP block – inhibitors of mitochondrial permeability transition pore; AID 602449; actives 1.4% (n = 360,000); inhibition, % at 10 µM; isolated mouse mitochondria, Ca2+ swelling absorbance, 30 min;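 active = inhibition of 50% or more, scaled per plate between neutral and stimulator controls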;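 also: 0% = DMSO wells given calcium and 100% = 1 mM EGTA wells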
Hep lipid drop – modulators of hepatic lipid droplet formation; AML12 mouse hepatocytes, oleate lipid droplets, BODIPY imaging; inhibition, % at 6.5 µM; actives 0.4% (n = 240,000); AID 1656;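 active = lipid droplet intensity inhibited by at least 50%, with more than 500 cells counted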
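System: AML12 hepatocytes (mouse). Probe or stimulus: oleic acid at 100 µM to induce lipid droplet formation. Times: overnight treatment with compound plus oleate. Detection: Image-based BODIPY and DAPI two-channel analysis. Evaluation: percent inhibition of filter-corrected integrated lipid droplet intensity per well.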
Lmaj promast – Leishmania major promastigote growth inhibition; actives 9% (n = 200,000); Leishmania major promastigotes, resazurin fluorescence viability; inhibition, % at 10 µM; in the data active = inhibition above about 50%;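 also: promastigotes grown with compound for 44 hours at 28 °C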
T cruzi repl – blocks replication of Trypanosoma cruzi; T. cruzi beta-gal in NIH3T3, luminescence, 90 h; inhibition, % (test concentration not listed); actives 1.4% (n = 300,000); AID 1885;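 active = mean inhibition across valid replicates above about 55%, limit read from the data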;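 also: signal also drops with host cell toxicity which is not excluded here; 0% = plate median of DMSO wells and 100% = zero luminescence signal; higher percent means less beta-gal luminescence so fewer parasites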
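System: Mouse NIH/3T3 fibroblasts infected with β-gal-expressing T. cruzi Tulahuen C4 | Quantity: NIH/3T3 cells, 5,000 per well | Reagent: 5000 reporter trypomastigotes per well | Dosing: Compound pinned at 50 nL/well, DMSO | Schedule: 3 h host attachment, then at least 90 h co-culture | Detection: GalScreen luminescence, 60 min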
Redox H2O2 prof – compounds producing H2O2 with reducing agent – biochemical, NIH compound library profiling, artefact control for MLSCN library redox annotation, primary screen; DTT-dependent redox cycling H2O2, phenol red/HRP absorbance; 100% = 100 µM peroxide control, 0% = buffer; activation, % at 10 µM; actives 0.03% (n = 200,000);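 active = activation of at least 50% relative to the plate's high and low controls in the primary single-dose screen; inactive = activation below 50%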;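 also: compound incubated with DTT at 0.8 mM final as the reducing agent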
Hep lipid conf – hepatic lipid droplet formation inhibition, confirmed; AML12 mouse hepatocytes, BODIPY lipid droplet imaging; droplets induced with 100 µM oleic acid; actives 65% (n = 870); AID 463183; inhibition, % at 5.2 µM; shares compounds with Hep lipid drop;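 active = inhibition of lipid droplet metric at least 50%, with more than 300 cells in each of four replicates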;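 also: plate controls were DMSO with oleic acid for no effect and 5 µM Triacsin-C for full effect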
AML12 cytotox – toxic to AML12 mouse hepatocytes in counter-screen; shares compounds with Hep lipid drop; DAPI nuclear morphology cytotoxicity imaging; active compounds read high; cells fed 100 µM oleate overnight; z-score at 5 µM; actives 3% (n = 870); AID 463200; in the data active = z-score above about 6.3;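 also: compound exposure lasted overnight at 37 °C before fixation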
AML12 tox ATP – AML12 hepatocyte cytotoxicity, confirmed | shares compounds with Hep lipid drop | AML12 mouse hepatocyte viability, ATP luminescence; cells loaded with 100 µM oleic acid | cytotoxicity, % at 50 µM | 530 tested, under 10 active | AID 463219;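 active = cytotoxicity above 50% in each of four replicates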;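 also: compound exposure lasted overnight at 37 °C before the ATP read; 0% = DMSO-treated cells and 100% = wells with no cells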
* marks the source's active call; other numbers are inactive results; x = no result given.

SMILES	MPTP block	Hep lipid drop	Lmaj promast	T cruzi repl	Redox H2O2 prof	Hep lipid conf	AML12 cytotox	AML12 tox ATP
Cc1sc2ncnc(N3CCC(C(=O)NNC(=O)COc4ccc(Cl)cc4)CC3)c2c1C	0	x	x	x	x	x	x	x
CCCCOc1ccc(C(=O)Nc2cc(C)c(OCC(=O)N3CCOCC3)c(C)c2)cc1	0	93*	13	6	2	96*	0.34	45
CCOc1ccc2nc(NC(=O)CSc3nc4ccccc4c(=O)n3Cc3ccco3)sc2c1	0	57*	7	-1	-1	106*	-0.69	14
Cc1ccn2c(C(C)O)nnc2c1 (stereo unspecified)	0	x	x	x	x	x	x	x
O=c1[nH]c(CSc2nc(-c3ccc(F)cc3)cs2)nc2ccccc12	2	-9	47	-2	0	x	x	x
C=C(C)C(=O)N1CC2(CC(c3cccc(NC(=O)/C=C\C=C/C)c3)=NO2)C[C@H]1C(N)=O (stereo partly specified)	-1	54*	x	-16	x	34	-0.38	x
COc1ccc(N2CCC(CNC(=S)Nc3ccc(C)cc3C)C2)cc1 (stereo unspecified)	6	12	x	4	x	x	x	x
O=C(/C=C/c1ccc(Cl)cc1)NC(=S)Nc1ccc(NC(=O)c2ccco2)cc1	1	57*	1	-78	0	14	3	x
COC(=O)[C@]12CCCCC=C1N(Cc1ccc(Cl)cc1Cl)C(=O)[C@H](CC(=O)N1CCOCC1)C2	-1	x	x	x	x	x	x	x
COc1ccc(N=Nc2nc(-c3ccccc3)c(-c3ccccc3)[nH]2)cc1	41	100*	87*	30	0	108*	1	-10
O=C(Nc1ccc2c(c1)OCO2)C1CCN(S(=O)(=O)Cc2ccccc2)CC1	1	x	-4	9	2	x	x	x
Cc1cc(C(=O)N/N=C/c2ccc3c(c2)OCO3)c2ccccc2n1	2	7	x	x	x	x	x	x
Oc1ccc(/C=N/NC(=S)N2CCOCC2)cc1	0	-21	9	-4	-3	x	x	x
Cc1ccc(Cn2nc(C)c(NC(=O)C3(C)CC3(Br)Br)c2C)cc1 (stereo unspecified)	1	64*	8	-8	3	68*	0.89	16
Cc1cc(C(=O)N[C@@H](c2ccccc2)[C@]2(C)C[C@H]2[C@@H](C)C(=O)Nc2ccc3ccccc3c2)no1	0	96*	-4	7	1	101*	0.52	x
CS(=O)(=O)N(Cc1ccc(Cl)cc1)c1ccc(C(=O)N/N=C/c2cc3ccccc3nc2Cl)cc1	-1	64*	30	25	0	106*	-0.46	1
CCOc1ccccc1NC(=O)CC1Nc2cc(C)c(C)cc2NC1=O (stereo unspecified)	-4	59*	5	-3	2	67*	1.3	x
COCCCC1CCN(C(=O)C2CCC(=O)N(Cc3cccc(F)c3)C2)CC1 (stereo unspecified)	0	-11	x	-1	x	x	x	x
CC1=C(C(=O)OCC2CCCO2)C(c2ccccc2Cl)NC(=O)N1 (stereo unspecified)	-15	7	-3	11	1	x	x	x
CCOc1ccc2c(c1)-c1c(ssc1=S)C(C)(C)N2C	4	57*	8	8	-3	102*	0.044	13
COc1ccc(NC(=O)COC(=O)/C=C/C(=O)OCC(=O)Nc2ccc(OC)c(Cl)c2)cc1Cl	-1	63*	-1	-36	0	22	-0.24	x
COc1cc(S(=O)(=O)NCCOC23CC4CC(CC(C4)C2)C3)c(OC)cc1Cl	8	-36	43	8	0	x	x	x
COc1ccc2[nH]c3c(c2c1)CCN1C(=O)N([C@@H](C)C(=O)NCCc2ccc(OC)c(OC)c2)C(=O)[C@]31C	-1	x	x	5	x	x	x	x
CCc1ccccc1NNC(=O)c1cc(C)on1	1	-2	x	-4	x	x	x	x
Cc1cc(NC(=O)c2cccc3ccccc23)cc(C)c1OCC(=O)N1CCOCC1	-3	61*	8	14	-4	88*	0.28	17
SMILES	MPTP block	Hep lipid drop	Lmaj promast	T cruzi repl	Redox H2O2 prof	Hep lipid conf	AML12 cytotox	AML12 tox ATP
C=C1CCC[C@]2(C)C[C@H]3OC(=O)C(CNCCN(CC)CC)[C@H]3CC12 (stereo partly specified)	-1	x	x	6	x	x	x	x
CC1CCN(C2=C(NS(=O)(=O)c3ccc(Br)cc3)C(=O)c3ccccc3C2=O)CC1	2	60*	x	35	x	114*	-0.12	23
CCOC(=O)c1ccc(S(=O)(=O)NCC(c2ccc(N(C)C)cc2)c2c[nH]c3ccccc23)cc1 (stereo unspecified)	6	96*	1	27	0	108*	0.39	14
Cc1ccc(C(=O)NC(=S)NCC2CCCO2)cc1[N+](=O)[O-] (stereo unspecified)	1	-15	-4	-7	-1	x	x	x
Cc1ccc(N=C2NC(=O)CS2)cc1C	0	3	x	-7	x	x	x	x
CCOc1ccc(C(=O)CCC(=O)NCC(=O)OCc2ccccc2)cc1OCC	-1	93*	x	1	x	73*	-0.48	9
CCOC(=O)/C(=C/C=C1\Sc2cc(C)c(C)cc2N1CC)C(C)=O	-3	-6	9	36	0	x	x	x
O=C(Nc1ccc(-c2csc(Nc3ccc(Cl)cc3)n2)cc1)c1cccc(C(F)(F)F)c1	x	72*	x	68*	x	100*	3.3	10
CCOC(=O)c1nnc(-c2ccc(C)cc2)nc1Sc1ccccc1Cl	-2	8	39	9	0	x	x	x
CCOc1ccc(C(=O)NCC(=O)NC(C)CCc2ccccc2)cc1OCC (stereo unspecified)	1	75*	x	16	x	106*	1.1	16
CCCCn1c(SCC(=O)Nc2cc(C(F)(F)F)cc(C(F)(F)F)c2)nnc1C(CC)N(C)C (stereo unspecified)	2	78*	17	29	-1	107*	-0.35	17
CC(C)c1ccc(NC(=O)CSc2nc3ccccc3nc2N2CCCC2)cc1	2	70*	x	12	x	105*	0.32	6
CCc1ccc(NC(=O)CNC(=O)[C@@H]2Cc3ccccc3CN2C(=O)OC(C)(C)C)cc1	-1	54*	x	10	x	76*	-0.28	2
O=C(CCC(=O)N1CCOc2ccccc21)NCCc1ccccc1	0	-10	x	-7	x	x	x	x
CCOC(=O)c1cc(-c2ccc(C)cc2)nc2nc(SC)[nH]c(=O)c12	-6	104*	56*	5	0	107*	-0.18	x
O=C(CSc1nccn1Cc1ccco1)Nc1ccccc1	1	15	x	-13	x	x	x	x
CN1CCN(C2CCN(c3cccc(Cl)c3)CC2)CC1CCO (stereo unspecified)	-1	-4	x	5	x	x	x	x
C=CCc1ccc(OCC(O)CN2CCN(c3ccccc3)CC2)c(OC)c1 (stereo unspecified)	2	-42	x	28	x	x	x	x

Bioassay records as filed in PubChem.
